Source: ChEMBL document CHEMBL1142550, “Thiopyrano[2,3-e]indol-2-ones: angelicin heteroanalogues with potent photoantiproliferative activity” (Bioorg Med Chem, 2008)
The source made the active and inactive calls. The rule behind the calls is not given here.

Assays:
[1] = system: Jurkat; experiment: Photocytotoxicity against human JURKAT cells treated 30 mins before 2.5 J/cm'2 UVA irradiation measured after 72 hrs by MTT assay; type: functional, cell-based; conditions: light or radiation study
[2] = system: HT-1080; experiment: Photocytotoxicity against human HT1080 cells treated 30 mins before 3.75 J/cm'2 UVA irradiation measured after 72 hrs by MTT assay; type: functional, cell-based; conditions: HT-1080, light or radiation study
[3] = Photocytotoxicity against human NCTC 2544 cells treated 30 mins before 2.5 J/cm'2 UVA irradiation measured after 72 hrs by MTT assay; type: functional, cell-based; conditions: NCTC-2544, light or radiation study
[4] = Photocytotoxicity against human NCTC 2544 cells treated 30 mins before 3.75 J/cm'2 UVA irradiation measured after 72 hrs by MTT assay; type: functional, cell-based; conditions: NCTC-2544, light or radiation study
[5] = system: Escherichia coli; experiment: Induction of DNA photodamage of Escherichia coli pBR322 exposed to 3.5 J/cm'2 UVA irradiation
In short: (§1)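 pBR322 supercoiled plasmid (100 ng) in 10 mM phosphate buffer pH 7.2 irradiated with UVA (365 nm, 4.0 mW cm⁻²; 3.5 J cm⁻²) at [DNA]/[drug] ratios 1, 2 and 4. Aliquots were then incubated at 37 °C with Fpg or Endo III. Scavenger runs used drug ratio 1 with mannitol 10 mM, GSH 1 mM or NaN₃ 10 mM. Samples were run on 1% agarose in TAE, 70 V, 4 h. Read-out was % form II by densitometry, mean ± SEM of three independent experiments.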

[6] = system: Escherichia coli; experiment: Induction of DNA photodamage of Escherichia coli pBR322 exposed to 3.5 J/cm'2 UVA irradiation in presence of formamidopyrimidine DNA glycosylase; in short: as §1
[7] = system: Escherichia coli; experiment: Induction of DNA photodamage of Escherichia coli pBR322 exposed to 3.5 J/cm'2 UVA irradiation in presence of endonuclease 3; in short: as §1
[8] = system: Escherichia coli; experiment: Induction of DNA photodamage of Escherichia coli pBR322 exposed to 3.5 J/cm'2 UVA irradiation in presence of mannitol; in short: as §1
[9] = system: Escherichia coli; experiment: Induction of DNA photodamage of Escherichia coli pBR322 exposed to 3.5 J/cm'2 UVA irradiation in presence of sodium azide; in short: as §1
[10] = system: Escherichia coli; experiment: Induction of DNA photodamage of Escherichia coli pBR322 exposed to 3.5 J/cm'2 UVA irradiation in presence of reduced glutathione; in short: as §1
[11] = system: Jurkat; experiment: Photocytotoxicity against human JURKAT cells treated 30 mins before 3.75 J/cm'2 UVA irradiation measured after 72 hrs by MTT assay; type: functional, cell-based; conditions: light or radiation study
[12] = system: HT-1080; experiment: Photocytotoxicity against human HT1080 cells treated 30 mins before 2.5 J/cm'2 UVA irradiation measured after 72 hrs by MTT assay; type: functional, cell-based; conditions: HT-1080, light or radiation study
[13] = system: LoVo; experiment: Photocytotoxicity against human LoVo cells at 1.25 uM treated 30 mins before 2.5 J/cm'2 UVA irradiation measured after 72 hrs by MTT assay in presence of reduced glutathione; type: functional, cell-based
In short: (§2)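 LoVo cells were seeded at 5×10³ per well in Ham's F12/10% FCS. Drug 1.25 μM was given with an additive: BHA 10⁻⁵ M, DMTU 1 mM, GSH 1 mM or NaN₃ 10 mM. After 30 min in HBSS at 37 °C, cells received UVA 2.5 J cm⁻², and MTT viability was read 72 h later.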

[14] = system: LoVo; experiment: Photocytotoxicity against human LoVo cells at 1.25 uM treated 30 mins before 2.5 J/cm'2 UVA irradiation measured after 72 hrs by MTT assay in presence of 2,6-di-t-butylhydroxyanisole; type: functional, cell-based; in short: as §2
[15] = system: LoVo; experiment: Photocytotoxicity against human LoVo cells at 1.25 uM treated 30 mins before 2.5 J/cm'2 UVA irradiation measured after 72 hrs by MTT assay in presence of N-N'-dimethylthiourea; type: functional, cell-based; in short: as §2
[16] = system: LoVo; experiment: Photocytotoxicity against human LoVo cells at 1.25 uM treated 30 mins before 2.5 J/cm'2 UVA irradiation measured after 72 hrs by MTT assay in presence of sodium azide; type: functional, cell-based; in short: as §2
[17] = system: Jurkat; experiment: Induction of apoptosis in human JURKAT cells assessed as annexin V positive cells treated 30 mins before 2.5 J/cm'2 UVA irradiation measured after 24 hrs by flow cytometry; type: functional, cell-based
In short: (§3)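 Jurkat cells were exposed to drug in HBSS pH 7.2 (from DMSO stock) for 30 min at 37 °C, then given UVA 2.5 J cm⁻² (365 nm) at several concentrations. After 24 h, cells were stained with Annexin V-FITC plus propidium iodide and analysed by flow cytometry (ex 488 nm; em 525 nm FITC, 560–680 nm PI).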

[18] = system: Jurkat; experiment: Induction of necrosis in human JURKAT cell sat 5.0 uM treated 30 mins before 2.5 J/cm'2 UVA irradiation measured after 24 hrs; type: functional; in short: as §3
[19] = system: Jurkat; experiment: Induction of apoptosis in human JURKAT cells assessed as reduction in mitochondrial membrane potential at 5 uM treated 30 mins before 2.5 J/cm'2 UVA irradiation measured after 24 hrs by flow cytometry; type: functional, cell-based
In short: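 Jurkat cells were treated with drug at 5 μM and UVA 2.5 J cm⁻², then sampled at different times after irradiation. Cells were resuspended in HBSS with JC-1 2.5 μM for 10 min at 37 °C, then analysed by flow cytometry. Values are mean ± SEM of three experiments.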

[20] = system: Jurkat; experiment: Induction of apoptosis in human JURKAT cells assessed as increase in reactive oxygen species release treated 30 mins before 2.5 J/cm'2 UVA irradiation measured after 24 hrs by hydroethidine staining; type: functional, cell-based
In short: (§4)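 Jurkat cells were irradiated (UVA 2.5 J cm⁻²) with drug at several concentrations. At 24 h they were resuspended in HBSS with hydroethidine 0.1 μM, DCFDA 2.5 μM or NAO 5.0 μM for 30 min at 37 °C. Flow cytometry used ex 488 nm, em 585 nm (HE) or 530 nm (DCFDA, NAO). Values are means ± SEM, n=3.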

[21] = system: Jurkat; experiment: Induction of apoptosis in human JURKAT cells assessed as increase in reactive oxygen species release treated 30 mins before 2.5 J/cm'2 UVA irradiation measured after 24 hrs by DCFDA staining; type: functional, cell-based; in short: as §4
[22] = system: Jurkat; experiment: Induction of apoptosis in human JURKAT cells assessed as increase in cardiolipin oxidation treated 30 mins before 2.5 J/cm'2 UVA irradiation measured after 24 hrs by N-nonyl acridine orange staining; type: functional, cell-based; in short: as §4
[23] = system: Jurkat; experiment: Induction of apoptosis in human JURKAT cells assessed as decrease in intracellular GSH levels treated 30 mins before 2.5 J/cm'2 UVA irradiation measured after 24 hrs by flow cytometry; type: functional, cell-based
In short: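 Jurkat cells were irradiated (2.5 J cm⁻²) with drug at several concentrations. At 24 h cells were harvested and incubated with monobromobimane 50 μM for 10 min at 37 °C. GS-mBBr was measured by flow cytometry (ex 354, em 450). Values are mean ± SEM, n=3.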

[24] = system: Jurkat; experiment: Induction of apoptosis in human JURKAT cells assessed as lysosomal damage treated 30 mins before 2.5 J/cm'2 UVA irradiation measured after 24 hrs by flow cytometry; type: functional, cell-based
In short: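 Jurkat cells were irradiated (2.5 J cm⁻²) with drug at several concentrations. At 24 h cells were stained with acridine orange 5 μg/mL for 15 min at 37 °C, washed, and analysed by flow cytometry (ex 488, em 546 nm).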

[25] = system: Jurkat; experiment: Induction of apoptosis in human JURKAT cells supernatant assessed as lipid peroxidation treated 30 mins before 2.5 J/cm'2 UVA irradiation measured after 24 hrs by thiobarbituric acid assay; type: functional, cell-based
In short: (§5)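 Cells were grown 2 days to confluence, then irradiated in HBSS with drug 10 μM at varied UVA doses. At 24 h, the TBA test was run on supernatant and on cell homogenates. Malonaldehyde was quantified against a 1,1,3,3-tetraethoxypropane standard and expressed as nmol TBARS per total protein.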

[26] = system: Jurkat; experiment: Induction of apoptosis in human JURKAT cells homogenate assessed as lipid peroxidation treated 30 mins before 2.5 J/cm'2 UVA irradiation measured after 24 hrs by thiobarbituric acid assay; type: functional, cell-based; in short: as §5
[27] = system: Erythrocyte; experiment: Induction of protein photodamage of human erythrocyte ghost plasmatic membrane assessed as disappearance of the spectrin subunit bands at 10 uM treated 30 mins before 2.5 J/cm'2 UVA irradiation by electrophoresis; type: cell-based
In short: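 Erythrocyte ghost membranes (1.0 mg/ml protein) were irradiated with drug at increasing UVA doses.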

[28] = system: Nucleic Acid; experiment: Induction of DNA photodamage of salmon testes DNA assessed as DNA intercalation by linear dichroism; type: nucleic-acid assay; conditions: Salmonidae
In short: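 Linear dichroism in a flow cell with salmon testes DNA at 2.27 mM in phosphate buffer, ligand/DNA r = 0, 0.02 and 0.04. Absorbance spectra were recorded alongside.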

[29] = system: Nucleic Acid; experiment: Induction of DNA photodamage of salmon testes DNA assessed as DNA intercalation by circular dichroism; type: nucleic-acid assay; conditions: Salmonidae
In short: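 Circular dichroism of salmon testes DNA (2 μM) with ligand at ligand/DNA ratios 0.02 and 0.04 in phosphate buffer. Spectra are the average of 4 scans.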

[30] = system: Jurkat; experiment: Induction of apoptosis in human JURKAT cells assessed as caspase 3 activation treated 30 mins before 2.5 J/cm'2 UVA irradiation measured after 24 hrs by colorimetric assay
[31] = system: HL-60; experiment: Photocytotoxicity against human HL-60 cells treated 30 mins before 2.5 J/cm'2 UVA irradiation measured after 72 hrs by MTT assay; type: functional, cell-based; conditions: HL-60, light or radiation study
[32] = system: HL-60; experiment: Photocytotoxicity against human HL-60 cells treated 30 mins before 3.75 J/cm'2 UVA irradiation measured after 72 hrs by MTT assay; type: functional, cell-based; conditions: HL-60, light or radiation study
[33] = system: LoVo; experiment: Photocytotoxicity against human LoVo cells treated 30 mins before 2.5 J/cm'2 UVA irradiation measured after 72 hrs by MTT assay; type: functional, cell-based; conditions: light or radiation study
[34] = system: LoVo; experiment: Photocytotoxicity against human LoVo cells treated 30 mins before 3.75 J/cm'2 UVA irradiation measured after 72 hrs by MTT assay; type: functional, cell-based; conditions: light or radiation study

COc1c2occc2cc2ccc(=O)oc12 [METHOXSALEN]
IC50 [1]: 1.2 µM | IC50 [2]: 1.9 µM | IC50 [3]: 5.5 µM | IC50 [4]: 0.9 µM

Cc1cc2c3sc(=O)ccc3ccc2n1C
Activity [5]: inactive | Activity [6]: Active | Activity [7]: Active | Activity [8]: inactive | Activity [9]: inactive | Activity [10]: inactive | IC50 [1]: 0.5 µM | IC50 [11]: 0.2 µM | IC50 [12]: 0.9 µM | IC50 [2]: 0.6 µM | IC50 [3]: 2.1 µM | IC50 [4]: 1.6 µM | Activity [13]: inactive | Activity [14]: inactive | Activity [15]: inactive | Activity [16]: Active | Activity [17]: Dose-dependent effect | Activity [18]: 2% | Activity [19]: Active | Activity [20]: Active | Activity [21]: Active | Activity [22]: Active | Activity [23]: Dose-dependent effect | Activity [24]: Active | Activity [25]: Active | Activity [26]: Active | Activity [27]: Active | Activity [28]: inactive | Activity [29]: inactive | Activity [30]: Active

Cc1cc2c(n1-c1ccccc1)CCc1ccc(=O)sc1-2
IC50 [31]: 6.2 µM | IC50 [32]: 2.7 µM | IC50 [1]: 4.2 µM | IC50 [11]: 3.5 µM | IC50 [12]: 11 µM | IC50 [2]: 10.5 µM | IC50 [33]: > 20 µM | IC50 [34]: 12.3 µM | IC50 [3]: > 20 µM | IC50 [4]: > 20 µM

O=c1ccc2ccc3occc3c2o1 [ANGELICIN]
IC50 [1]: 0.9 µM | IC50 [3]: 4.2 µM | IC50 [4]: 1.5 µM

Cc1cc2c(n1Cc1ccccc1)CCc1ccc(=O)sc1-2
IC50 [31]: 4 µM | IC50 [1]: 4 µM | IC50 [11]: 2.2 µM | IC50 [12]: 11.2 µM | IC50 [2]: 9.8 µM | IC50 [33]: > 20 µM | IC50 [3]: > 20 µM | IC50 [4]: > 20 µM

Cc1cc2c3sc(=O)ccc3ccc2n1-c1ccccc1
IC50 [31]: 2.6 µM | IC50 [32]: 1.3 µM | IC50 [1]: 2.5 µM | IC50 [11]: 3.5 µM | IC50 [12]: 5.4 µM | IC50 [2]: 2 µM | IC50 [33]: 5.1 µM | IC50 [34]: 4.2 µM | IC50 [3]: 17 µM | IC50 [4]: 14.8 µM

Cc1cc2c(n1C)CCc1ccc(=O)sc1-2
IC50 [31]: > 10 µM | IC50 [32]: > 10 µM | IC50 [1]: > 10 µM | IC50 [11]: > 10 µM | IC50 [12]: > 20 µM | IC50 [2]: > 20 µM | IC50 [33]: > 20 µM | IC50 [34]: > 20 µM | IC50 [3]: > 20 µM | IC50 [4]: > 20 µM

Cc1cc2c(n1S(=O)(=O)c1ccccc1)CCc1ccc(=O)sc1-2
IC50 [31]: > 10 µM | IC50 [32]: > 10 µM | IC50 [1]: 7.3 µM | IC50 [11]: 5 µM | IC50 [12]: > 20 µM | IC50 [2]: > 20 µM | IC50 [33]: > 20 µM | IC50 [34]: > 20 µM | IC50 [3]: > 20 µM | IC50 [4]: > 20 µM
